Experimental findings from ChEMBL document CHEMBL1821676, “Click to a focused library of benzyl 6-triazolo(hydroxy)benzoic glucosides: novel construction of PTP1B inhibitors on a sugar scaffold” (Eur J Med Chem, 2011) are described below.

The assay has as its target T1, Tyrosine-protein phosphatase non-receptor type 1 (Homo sapiens, UniProt P18031).
T1 sequence (P18031 whole entry): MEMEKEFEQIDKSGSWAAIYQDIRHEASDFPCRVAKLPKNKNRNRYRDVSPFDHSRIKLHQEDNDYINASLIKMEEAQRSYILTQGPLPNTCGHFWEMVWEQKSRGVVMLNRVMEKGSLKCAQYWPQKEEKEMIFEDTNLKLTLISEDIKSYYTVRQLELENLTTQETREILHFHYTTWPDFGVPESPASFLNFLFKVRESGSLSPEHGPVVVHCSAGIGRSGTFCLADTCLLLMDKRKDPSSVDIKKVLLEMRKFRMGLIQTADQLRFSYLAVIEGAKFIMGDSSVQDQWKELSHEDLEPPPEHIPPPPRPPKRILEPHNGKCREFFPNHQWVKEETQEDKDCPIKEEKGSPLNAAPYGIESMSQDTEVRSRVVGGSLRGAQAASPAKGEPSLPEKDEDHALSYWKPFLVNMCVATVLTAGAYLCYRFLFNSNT
The experiment in a line: Inhibition of human recombinant PTP1B expressed in CHO cells assessed as p-nitorphenol production after 2 mins by microplate reader. In kind it is cell-based. Summed up: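 Recombinant human PTP1B catalytic domain (30 nM) with 2 mM pNPP in 50 mM MOPS, pH 6.5, at 30 °C. pNP release was read continuously at 405 nm for 2 min, and the initial rate was taken from the early linear region. Inhibitors were diluted around the estimated IC50. IC50 came from a nonlinear fit of % inhibition vs [I] using a Hill-coefficient equation.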
`O=C(O)c1cccc(O)c1` [3-HYDROXYBENZOIC ACID]: the IC50 is greater than 100 µM.

With `O=C(O)c1cc(O)ccc1O` [GENTISIC ACID], the IC50 was greater than 100 µM.

As for `O=C(O)c1cc(O)cc(O)c1` [3,5-DIHYDROXYBENZOIC ACID], the IC50 is greater than 100 µM.

The term IC50 denotes the midpoint of a concentration-inhibition curve.
